Assay results as given in PMC3288656 (Biochemical pharmacology, 2012).
Several values for one entry are separate records, joined by “and”; a condition that tells them apart may be missing. Identical values can stand only once. Marks after values point to notes of the source that are not given here.

How the values were obtained:
CB1Rs [1] = molecular target: T1, CB1Rs (Mus musculus, UniProt P47746); assay: [35S]GTPγS binding assay; format: biochemical; details: for [35S]GTPγS Binding Emax: concentration-effect curves, mouse brain homogenates, n=3–4; for intrinsic activity at CB1Rs: conclusion from [35S]GTPγS binding data
[2] = system: core body temperature (hypothermia); assay: Cannabinoid tetrad: core body temperature by biotelemetry; format: in vivo, NIH Swiss mice; details: for minimum core body temperature recorded / time to maximal core body temperature reduction (Tmax): 10 mg/kg, i.p.
locomotor activity = assay: Cannabinoid tetrad: locomotor activity by biotelemetry; format: in vivo, NIH Swiss mice; details: for locomotor activity: mice
Summary of the method: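 Abdominal biotelemetry probes were implanted in male NIH Swiss mice under ketamine 100 mg/kg plus xylazine 10 mg/kg i.p., with at least 7 days recovery. Mice were housed singly, acclimated at least 2 h, and gave at least 1 h of baseline. They were then dosed i.p. in 1:1:18 ethanol:emulphor:saline (10 mL/kg) and moved to a fresh-bedding cage. Activity was logged every 5 min for at least 10 h. Groups of 5 or 6.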

analgesia (tail flick) = assay: Cannabinoid tetrad: analgesia, tail-flick latency; format: in vivo, NIH Swiss mice
Summary of the method: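 Male NIH Swiss mice (~25–30 g, drug-naïve, groups of 5 or 6) received i.p. test compound in ethanol:emulphor:saline 1:1:18 at 10 mL/kg. Radiant-heat tail flick used sensitivity 150 and light intensity 369, calibrated so untreated mice respond in 2–4 s, with a 10 s cutoff. The photobeam break stopped the timer. One trial per mouse at 0, 10, 30 and 60 min post-dose.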

catalepsy = assay: Cannabinoid tetrad: catalepsy, horizontal bar test; format: in vivo, NIH Swiss mice
Summary of the method: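 Catalepsy was measured as time on a horizontal bar in male NIH Swiss mice (groups of 5 or 6, drug-naïve). Dosing was i.p. in 1:1:18 ethanol:emulphor:saline (10 mL/kg). The steel bar was 0.5 cm in diameter and sat 4.0 cm above a platform. Forelimbs went on the bar and hindlimbs on the platform in a rearing posture. Timing ran until both paws left the bar, maximum 30 s. Single trial per time point at 0, 10, 30 and 60 min.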

CB1Rs [3] = molecular target: T1, CB1Rs; assay: Competition receptor binding with [3H]CP-55,940 in mouse brain homogenates
[4] = drug 10 μM (receptor-saturating)
[5] = JWH-018 3 mg/kg i.p. alone, mice
[6] = drug 1 μM co-incubated with CB1R antagonist O-2050 1 μM
[7] = 10 mg/kg, i.p., relative to vehicle
[8] = M4 10 mg/kg i.p. + JWH-018 3 mg/kg i.p. vs JWH-018 alone

T1 sequence (P47746 whole entry): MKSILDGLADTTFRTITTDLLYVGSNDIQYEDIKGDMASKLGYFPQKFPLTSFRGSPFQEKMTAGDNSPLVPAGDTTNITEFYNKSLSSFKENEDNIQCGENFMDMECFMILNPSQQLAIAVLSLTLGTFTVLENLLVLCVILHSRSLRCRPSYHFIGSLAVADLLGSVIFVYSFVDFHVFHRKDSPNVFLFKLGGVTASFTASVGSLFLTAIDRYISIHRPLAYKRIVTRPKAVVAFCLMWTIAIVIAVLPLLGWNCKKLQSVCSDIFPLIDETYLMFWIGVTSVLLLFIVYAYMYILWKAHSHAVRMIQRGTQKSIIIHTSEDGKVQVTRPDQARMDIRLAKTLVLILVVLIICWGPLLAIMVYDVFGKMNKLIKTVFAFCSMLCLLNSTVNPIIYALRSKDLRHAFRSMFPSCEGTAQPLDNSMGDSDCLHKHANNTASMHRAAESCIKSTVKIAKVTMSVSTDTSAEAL

CCCCCCC(C)(C)c1ccc([C@@H]2C[C@H](O)CC[C@H]2CCCO)c(O)c1 [CP-55,940, reference compound]
[35S]GTPγS Binding Emax (CB1Rs [1]): 0.26 ± 0.01 ^a pmole/mg | intrinsic activity at CB1Rs (CB1Rs [1]): full CB1R agonists | [35S]GTPγS Binding (CB1Rs [1]; drug 100 nM): 0.20 ± 0.04 pmol/mg | [35S]GTPγS Binding + O-2050 (1 μM) (CB1Rs [1]; drug 100 nM co-incubated with CB1R antagonist O-2050 1 μM): 0.06 ± 0.03 pmol/mg | [35S]GTPγS Binding (CB1Rs [1]; [4]): 0.32 ± 0.02 pmole/mg and 0.32 ± 0.02 ^c, pmole/mg

CCCCCn1cc(C(=O)c2cccc3ccccc23)c2ccccc21 [JWH-018, reference compound]
EC50 (CB1Rs [1]; read-out: EC50 for G-protein activation, JWH-018 alone): 8 nM | maximal decrease in core body temperature to [2, 5]: 30.28 +/− 0.71 °C | locomotor activity (locomotor activity; JWH-018 3 mg/kg i.p. alone): locomotor suppression | analgesia (tail flick assay) (analgesia (tail flick); [5]): robust analgesia | catalepsy (catalepsy; [5]): catalepsy

CCCCn1cc(C(=O)c2cccc3ccccc23)c2ccccc21 [JWH-073, (1-butyl-1H-indole-3-yl)-1-naphthalenyl-methanone, reference compound]
[35S]GTPγS Binding Emax (CB1Rs [1]): 0.27 ± 0.01 ^a pmole/mg | intrinsic activity at CB1Rs (CB1Rs [1]): full CB1R agonists | [35S]GTPγS Binding (CB1Rs [1]; drug 1 μM): 0.27 ± 0.04 pmol/mg | [35S]GTPγS Binding + O-2050 (1 μM) (CB1Rs [1]; [6]): 0.07 ± 0.02 pmol/mg | [35S]GTPγS Binding (CB1Rs [1]; [4]): 0.28 ± 0.03 pmole/mg and 0.28 ± 0.03 ^c pmole/mg | minimum core body temperature recorded ([2]; mice): 29.74 ± 1.44 °C | time to maximal core body temperature reduction (Tmax) ([2]; mice): 54.17 ± 5.23 min | locomotor activity (locomotor activity; [7]): locomotor suppression

CCCCn1cc(C(=O)c2cccc3ccccc23)c2c(O)cccc21 [M1]
[35S]GTPγS Binding Emax (CB1Rs [1]): 0.14 ± 0.01 ^b pmole/mg | intrinsic activity at CB1Rs (CB1Rs [1]): partial agonist activity | [35S]GTPγS Binding (CB1Rs [1]; drug 1 μM): 0.17 ± 0.01 pmol/mg | [35S]GTPγS Binding + O-2050 (1 μM) (CB1Rs [1]; [6]): 0.07 ± 0.01 pmol/mg | [35S]GTPγS Binding (CB1Rs [1]; [4]): 0.14 ± 0.01 pmole/mg and 0.14 ± 0.01 ^a pmole/mg | minimum core body temperature recorded ([2]; mice): 30.32 ± 0.66 °C | time to maximal core body temperature reduction (Tmax) ([2]; mice): 58.00 ± 4.64 min | locomotor activity (locomotor activity; [7]): reduction of locomotor activity similar to that observed with administration of JWH-073

CCCCn1cc(C(=O)c2cccc3ccccc23)c2ccc(O)cc21 [M3]
Ki (CB1Rs [3]; read-out: CB1R affinity (Ki), displacement of [3H]CP-55,940, mouse brain homogenates, n=4): 1280 ± 470 nM | intrinsic activity at CB1Rs (CB1Rs [1]): partial agonist activity | [35S]GTPγS Binding (CB1Rs [1]; drug 1 μM): 0.04 ± 0.00 pmol/mg | [35S]GTPγS Binding + O-2050 (1 μM) (CB1Rs [1]; [6]): 0.02 ± 0.01 pmol/mg | [35S]GTPγS Binding (CB1Rs [1]; [4]): 0.11 ± 0.02 pmole/mg and 0.11 ± 0.02 ^a, ^b pmole/mg

CCCCn1cc(C(=O)c2cccc3ccccc23)c2cccc(O)c21 [M4]
antagonism of CB1R agonists and inverse agonists in [35S]GTPγS binding (CB1Rs [1]; M4 10 μM with 100 nM CP, 1 μM JWH-018, 500 nM JWH-073, 10 μM Rimonabant or AM251): significantly antagonized | Schild plot slope (CB1Rs [1]; M4 against JWH-018): 0.97 | effect on basal [35S]GTPγS binding (CB1Rs [1]; M4 alone, 0.1 nM to 10 μM): neither significantly increased | intrinsic activity at CB1Rs (CB1Rs [1]): lacks significant intrinsic activity | JWH-018-induced hypothermia, area under the curve 0–500 minutes ([2]; M4 10 mg/kg i.p. + JWH-018 3 mg/kg i.p. vs JWH-018 alone, n=5): significantly attenuated hypothermia | change in body temperature ([2]; M4 10 mg/kg i.p. alone, mice): no significant change in body temperature | core body temperature minimum, JWH-018-induced hypothermia with M4 ([2]; M4 10 mg/kg i.p. co-administered with JWH-018 3 mg/kg i.p., mice): 33.09 +/− 0.70 °C | antagonism of JWH-018-induced locomotor suppression (locomotor activity; [8]): no difference | antagonism of JWH-018-induced analgesia (analgesia (tail flick); [8]): no difference | antagonism of JWH-018-induced catalepsy (catalepsy; [8]): no difference

O=C(c1cccc2ccccc12)c1cn(CCCCO)c2ccccc12 [M5, 1-(4-hydroxybutyl-1H-indole-3-yl)(naphthalen-1-yl)-methanone]
intrinsic activity at CB1Rs (CB1Rs [1]): partial agonist activity | [35S]GTPγS Binding (CB1Rs [1]; drug 1 μM): 0.12 ± 0.00 pmol/mg | [35S]GTPγS Binding + O-2050 (1 μM) (CB1Rs [1]; [6]): 0.05 ± 0.01 pmol/mg | [35S]GTPγS Binding (CB1Rs [1]; [4]): 0.16 ± 0.02 pmole/mg and 0.16 ± 0.02 ^a pmole/mg

O=C(O)CCCn1cc(C(=O)c2cccc3ccccc23)c2ccccc21 [M6, 4-(3-(1-naphthoyl)-1H-indole-1-yl)-1-butanoic acid]
displacement of [3H]CP-55,940 specific binding (CB1Rs [3]; concentrations as high as 10 μM, n=3): less than 10%
